Experimental data reported in PubChem BioAssay AID504382 (The Scripps Research Institute Molecular Screening Center, 2011).
Screen size: about 2,500 compounds; about 460 (18%) were called active.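 How the source made its calls: active means mean activation above a cutoff of low control average plus 3 SD from the earlier screen (cut at about 12% in these data); inactive means the rest.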 These entries were drawn from the full list.

Assay: compound fluorescence interference without thin filaments, confirmation, artefact control for cardiac RTF calcium sensitizer project, biochemical (AID 504382)
Conditions: IANBD fluorescence interference counterscreen, buffer, EC20 Ca2+; at 7.2 µM; stronger effect = higher value; scaled: EC20 calcium 0, EC100 calcium 100
How it was run: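 timing = compound incubation 15 min at 25 °C before fluorescence reading | technique = fluorescence at 480 nm excitation, 540 nm emission | evaluation = interference relative to controls | replication = triplicate wells per compound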

Compound	fluorescence artifact activation
Cc1sc(NC(=O)CSc2nnc(C(C)C)n2C)c(C#N)c1C	21.9% (active)
CS(=O)(=O)N(CC(=O)O)Cc1cccc(CN(CC(=O)O)S(C)(=O)=O)c1	0.86% (inactive)
CCn1cc([N+](=O)[O-])c(C(=O)Nc2ccn(Cc3ccccc3)n2)n1	1.63% (inactive)
COCC(=O)NC1CCN(S(=O)(=O)c2cccc(C(C)=O)c2)CC1	3.2% (inactive)
CCOC(=O)/C(=N\Nc1ccc(C(C)=O)cc1)c1csc(Nc2ccccc2)n1	-0.08% (inactive)
O=C(NCC1CCCO1)c1ccc2c(c1)C(=O)N(c1cccc([N+](=O)[O-])c1)C2=O (stereo not given)	14% (active)
COc1cc(/C=C2\CCC(C)C3=C(c4cc(OC)c(OC)c(OC)c4)C(C#N)=C(N)OC32)cc(OC)c1OC (stereo not given)	14.5% (active)
CCC1C/C(=C\c2cc(OC)c(OC)cc2OC)C(=O)/C(=C/c2cc(OC)c(OC)cc2OC)C1 (stereo not given)	5.41% (inactive)
Cc1ccc(NC(=O)O/N=C/c2ccc(F)cc2)cc1	0.14% (inactive)
CN1CCCc2cc3c(C(F)(F)F)cc(=O)oc3nc21	1.21% (inactive)
COc1cc(N2CCCC2)c(OC)cc1/C=C1/NC(=S)NC1=O	16.7% (active)
CN(C)C=Nc1c(Br)cc(Br)c2nonc12	16.1% (active)
O=C(NC(=S)NCC1CCCO1)C(c1ccccc1)c1ccccc1 (stereo not given)	0.17% (inactive)
NC(=O)C1(NC(=O)[C@@H]2CC3(CC(c4cccc(NC(=O)[C@@H]5CCC(=O)N5)c4)=NO3)CN2C(=O)c2ccccc2)CC1 (stereo not given in full)	0.3% (inactive)
COc1ccc(/C=N/NC(=O)c2cc(OC)c(OC)c(OC)c2)cc1CN1CCc2cc(OC)c(OC)cc2C1C (stereo not given)	7.53% (inactive)
Cc1ccccc1C1CC(=O)Oc2cc(O)ccc21 (stereo not given)	0.19% (inactive)
Cc1ccc2oc3c(SCc4nc5ccccc5[nH]4)nc(C)nc3c2c1	6.37% (inactive)
COC(=O)CN(c1cc(OC)ccc1OC)S(=O)(=O)c1ccc(OC)c(OC)c1	0.04% (inactive)
COc1ccc(C(=O)O)cc1S(=O)(=O)NCCc1ccccn1	0.58% (inactive)
CCOc1ccc(NC(=O)C2CC(=O)N=C(N)S2)cc1 (stereo not given)	0.11% (inactive)
COc1ccccc1N1C(=O)C2C(C(=O)c3ccccc3)=NN(c3ccccc3)C2C1=O (stereo not given)	1.87% (inactive)
O=c1[nH]ncc2c3ccccc3n(Cc3cccc(Cl)c3)c12	-0.06% (inactive)
CCC1(O)C(=O)OCc2c1cc1n(c2=O)Cc2cc3cc(O)ccc3nc2-1 (stereo not given)	0.27% (inactive)
Cc1ccc(S(=O)(=O)c2cc(C#N)c(=O)[nH]c2N)cc1	6.68% (inactive)

Compound	fluorescence artifact activation
CCCCCC(C)NC(=S)NC(=O)c1cc(S(=O)(=O)N2CCOCC2)ccc1C (stereo not given)	0.05% (inactive)
COCCn1c(-c2ccc(C)cc2)nc2oc3cc(OC)ccc3c(=O)c2c1=O	0.27% (inactive)
C=CCN(C(=O)CNS(=O)(=O)c1ccccc1)C(C(=O)NCCOC)c1ccncc1 (stereo not given)	0.23% (inactive)
OCCNCc1cccc(OCc2ccc(Cl)cc2)c1	61% (active)
CCCN(CCC)c1nc2c(C)cccn2c(=O)c1/C=C1/SC(=S)N(Cc2ccco2)C1=O	0.05% (inactive)
CC(=O)c1ccc2noc(-c3ccc(C)cc3)c2c1	0.23% (inactive)
Cc1ccc(SCC(=O)c2sc(-c3ccccc3)nc2C)cc1	10.1% (inactive)
O=c1c2ccccc2nc(SCc2nc(-c3ccccc3)no2)n1-c1ccc(F)cc1	0.14% (inactive)
CCn1cc(Cl)c(C(=O)NNC(=O)CCn2cc([N+](=O)[O-])cn2)n1	-0.04% (inactive)
O=C(CN1CCN(c2ccccc2F)CC1)NCc1ccc(Cl)cc1	0.16% (inactive)
COc1cc2c(cc1NC(=O)COC(=O)/C=C/c1ccc([N+](=O)[O-])cc1)oc1ccccc12	796% (active)
COc1ccc(OC)c(/C=C2/Sc3ccccc3C2=O)c1	0.05% (inactive)
O=S(=O)(c1ccc(F)cc1)N1CN(Cc2ccco2)c2nc3ccccc3nc21	8.07% (inactive)
N=C1/C(=C\c2coc3ccccc3c2=O)C(=O)N=C2SC=CN12	-0.01% (inactive)
CCOc1ccc(CN2CCN(C/C=C/c3ccc(OC)cc3)CC2CCO)cc1 (stereo not given)	0.09% (inactive)
Cc1cc(NC(=O)/C(C#N)=C\c2ccc(-c3ccc(SC(F)F)cc3)o2)n(-c2ccccc2)n1	136% (active)
Cc1cccc(N2CCN(C(=O)Cn3nc(Cc4ccncc4)c4ccccc4c3=O)CC2)c1C	4.88% (inactive)
COc1ccc(CN2CCC(C(=O)N3CCN(c4ccccc4F)CC3)CC2)cc1OC	0.36% (inactive)
COC(=O)C1CCN(C(=O)CN2C(=O)c3ccccc3S2(=O)=O)CC1	818% (active)
CCc1cc(C(=O)Nc2ccc(OC)nc2)sc1C	-0.03% (inactive)
COc1ccc2c(n1)Sc1nc3ccccc3nc1N2	0.01% (inactive)
CCC(CO)[n+]1c(C)cc(/C=C2\Sc3ccccc3N2Cc2ccccc2)cc1C (stereo not given)	0.01% (inactive)
COc1ccc(Nc2cccc3ccccc23)cc1	53.2% (active)
Oc1ccc(-c2c(C3=CCCCC3)sc3ccccc23)cc1	28.2% (active)

Compound	fluorescence artifact activation
CC(OC(=O)c1c2c(nc3ccccc13)/C(=C\c1ccc3c(c1)OCO3)CCC2)C(=O)Nc1ccc(S(N)(=O)=O)cc1 (stereo not given)	0.03% (inactive)
CCOC(=O)C1=C(C)NC(=O)/C1=C\N(C)C	0.04% (inactive)
COC(=O)C(=N/Nc1ccccc1C(=O)OC)/C(C)=N/O	6.02% (inactive)
CCC(=O)N1CCN(c2nc(C)nc3sc(C)c(C)c23)CC1	0.08% (inactive)
C=CCNc1sc(C(=O)c2ccc(Br)s2)c(N)c1C#N	37% (active)
Oc1[nH]c2ccc(Br)cc2c1N=Nc1ccc(F)cc1	5.56% (inactive)
CC(C(=O)O)N1C(=O)/C(=C/c2cccn2C)SC1=S (stereo not given)	6.16% (inactive)
O=C(Nc1ccccc1N1CCOCC1)C1CCN(S(=O)(=O)c2ccccc2F)CC1	-0.05% (inactive)
Nc1nc(SCc2cccc(Br)c2)n[nH]1	0.03% (inactive)
Cc1cccc(N2C(=O)c3cccc4c(N(C)CCO)ccc(c34)C2=O)c1	0.05% (inactive)
CCn1c(SCC(=O)c2ccc(Cl)cc2)nnc1C(C)C	2.06% (inactive)
COc1cc(/C=C(\C#N)c2nc3ccccc3s2)ccc1OCC(=O)Nc1ccccc1	36.6% (active)
CC1(C)CC2CC(C)(CN2C(=S)Nc2ccccc2F)C1 (stereo not given)	0.69% (inactive)
Cc1ccc(CN2CCN(Cc3ccc(-n4cccn4)cc3C)CC2CCO)cc1 (stereo not given)	37.2% (active)
CN(C)c1ccc(/C=C/C(=O)c2cccc(Br)c2)cc1	0.06% (inactive)
COc1ccc(/C=C2\SC(=S)N(CCCC(=O)Nc3ccccc3C(=O)O)C2=O)cc1OC	5.03% (inactive)
Cc1ccc(N2C3=C(C(=O)CC(C)(C)C3)C(c3cn(C)nc3C)C3=C2CC(C)(C)CC3=O)cc1	8.85% (inactive)
COc1ccccc1N=C1NC(=O)/C(=C/c2ccc(N(C)C)cc2)S1	0.13% (inactive)
CN(C)C(CNC(=O)c1cccc(S(=O)(=O)N(C)C)c1)c1ccccc1 (stereo not given)	4.02% (inactive)
CC1CC1c1ccc(/C=C(\C#N)C(=O)Nc2cccc(Cl)c2Cl)o1 (stereo not given)	4% (inactive)
Cc1c2c(n3c(nc4ccccc43)c1C#N)N(CCN1CCOCC1)CC2	0.13% (inactive)
CCO[C@@H]1OC(C(=O)O)=C[C@H](c2coc3ccccc3c2=O)[C@H]1CCCO	1.71% (inactive)
COc1cccc2c1C(=O)c1c(O)c3c(c(O)c1C2=O)C[C@@](O)(C(=O)CO)C[C@@H]3OC1CC(N)C(O)C(C)O1 (stereo not given in full)	0.06% (inactive)
O=C(O)c1ccccc1-c1ccc(/C=C/c2cc(C(F)(F)F)[nH]c(=O)n2)o1	0.16% (inactive)

Compound	fluorescence artifact activation
Cc1ccc(CNC(=O)CCS(=O)(=O)c2cc3c(cc2C)NC(=O)CO3)cc1	0.29% (inactive)
Cc1ccc(NC(=O)CO/N=C/c2ccc(N(C)C)cc2)cc1	0.03% (inactive)
O=C(CNCc1cccs1)Nc1cc(S(=O)(=O)N2CCCC2)ccc1Cl	4.18% (inactive)
CN(C)c1ccc(/C=C(/C#N)C(=O)NCc2ccccc2)o1	2.9% (inactive)
COc1cc(/C=C2/SC(=S)N(Cc3ccccc3)C2=O)cc(Cl)c1O	1800% (active)
COc1ccccc1N1CCN(C(=O)CCC(=O)O)CC1	0.1% (inactive)
CCOC(=O)CN1C(=O)S/C(=C/C=C/c2ccc(N(C)C)cc2)C1=O	-0.03% (inactive)
CCCn1c(=N)n(CC(O)c2ccco2)c2ccccc21 (stereo not given)	0.03% (inactive)
Cn1c(=O)cc(N)n(Cc2ccccc2)c1=O	14.3% (active)
COc1ccc(NC(=O)CNS(=O)(=O)c2cccs2)cc1	-0.02% (inactive)
O=C1N(c2cccc(Cl)c2)C(c2ccccc2)N2CCCN12 (stereo not given)	-0.04% (inactive)
Cc1ccc(N2C(=O)C3C(C(=O)c4ccccc4)=NN(c4ccccc4)C3C2=O)cc1 (stereo not given)	5.76% (inactive)
CCSC1=N/C(=C\C=C2/Oc3ccccc3N2CC)C(=O)S1	9.59% (inactive)
C/C(=N/NC(=O)c1cc(C)[nH]n1)c1ccco1	0.79% (inactive)
COC(=O)C1=C(C(=O)c2ccc(C)cc2)C(c2ccc(OC)c(OC)c2)n2nnnc2N1 (stereo not given)	0% (inactive)
CCOc1ccccc1N1CCN(CC(=O)c2c(N)n(C)c(=O)n(C)c2=O)CC1	2.53% (inactive)
CC(=O)/C(C=Nc1noc(C)c1Br)=C(\C)O	11.4% (inactive)
COCCn1c(=O)c2ccccc2c2ccccc2c1=O	17.2% (active)
CC(Sc1nnc(NCc2ccccc2)s1)C(=O)Nc1ccc2c(c1)C(=O)c1ccccc1C2=O (stereo not given)	49% (active)
CCOC(=O)CSc1nc2c(c(=O)n(C)c(=O)n2C)n1Cc1ccccc1F	502% (active)
CCOc1ccc(N=C2NC(=O)S/C2=C\c2ccc(N(C)C)cc2)cc1	1920% (active)
COC(=O)C1=C(O)/C(=C\c2ccc(CNS(=O)(=O)c3ccc(Cl)cc3)o2)N=C1C	0.18% (inactive)
CC(C)(C)NC(=O)CSc1nnc(-c2ccccn2)n1-c1ccccc1	0.09% (inactive)
